Measured values taken from ChEMBL document CHEMBL1124270, “Quinolone antibacterial agents. Synthesis and structure-activity relationships of 8-substituted quinoline-3-carboxylic acids and 1,8-naphthyridine-3-carboxylic acids” (1988).
In brackets after ≈: the same amount, converted by molar mass.

Legend:
Format in all cases: functional
Staphylococcus aureus [1] = experiment: In vivo potency against Staphylococcus aureus using mouse protection assay following s.c. administration.; conditions: sc, read-out: PD50
Pseudomonas aeruginosa = experiment: Minimum inhibitory concentration against Pseudomonas aeruginosa UI-18 in vitro.
Mus musculus [2] = experiment: In vivo potency against Escherichia coli vogel using mouse protection assay when given subcutaneously; conditions: sc, read-out: PD50
Klebsiella pneumoniae = experiment: Minimum inhibitory concentration against Klebsiella pneumoniae MGH-2 in vitro.
Escherichia coli [3] = experiment: Minimum concentration needed to produce linear DNA at an intensity relative to oxolinic at 10 ug/mL in Escherichia coli H560 in vitro.
In short: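 DNA gyrase cleavage test, run as previously described: end point is the lowest drug level (µg/mL) that yields linear DNA at a band intensity matching oxolinic acid at 10 µg/mL. Values come from duplicate or triplicate experiments and are stated as accurate to ±50%.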

Enterobacter cloacae = experiment: Minimum inhibitory concentration against Enterobacter cloacae HA 2646 in vitro.
Staphylococcus aureus [4] = experiment: Minimum inhibitory concentration against Staphylococcus aureus UC-76 in vitro.
Enterococcus faecalis = experiment: Minimum inhibitory concentration against Streptococcus faecalis MGH-2 in vitro.
Providencia rettgeri = experiment: Minimum inhibitory concentration against Providencia rettgeri H1771 in vitro.
Staphylococcus aureus [5] = experiment: In vivo potency against Staphylococcus aureus using mouse protection assay following p.o. administration.; conditions: po, read-out: PD50
Escherichia coli [6] = experiment: Minimum inhibitory concentration against Escherichia coli vogel in vitro.
Escherichia coli [7] = experiment: Minimum inhibitory concentration against Escherichia coli H560 in vitro.
Streptococcus pneumoniae [8] = experiment: Minimum inhibitory concentration against Streptococcus pneumoniae SV-1 in vitro.
Mus musculus [9] = experiment: In vivo potency against Escherichia coli vogel using mouse protection assay when given perorally; conditions: po, read-out: PD50
Streptococcus pneumoniae [10] = experiment: In vivo potency against Streptococcus pneumoniae using mouse protection assay following p.o. administration.; conditions: po, read-out: PD50
Streptococcus pneumoniae [11] = experiment: In vivo potency against Streptococcus pneumoniae using mouse protection assay following s.c. administration.; conditions: sc, read-out: PD50
Streptococcus pyogenes = experiment: Minimum inhibitory concentration against Streptococcus pyogenes C203 in vitro.
Staphylococcus aureus [12] = experiment: Minimum inhibitory concentration against Staphylococcus aureus H228 in vitro.

Row | SMILES | ED50 (Staphylococcus aureus [1]) [mg/kg] | MIC (Pseudomonas aeruginosa) [µg/mL] | ED50 (Mus musculus [2]) [mg/kg] | MIC (Klebsiella pneumoniae) [µg/mL] | DNA cleavage conc (gyrase) (Escherichia coli [3]) [µg/mL] | MIC (Enterobacter cloacae) [µg/mL] | MIC (Staphylococcus aureus [4]) [µg/mL] | MIC (Enterococcus faecalis) [µg/mL] | MIC (Providencia rettgeri) [µg/mL] | ED50 (Staphylococcus aureus [5]) [mg/kg] | MIC (Escherichia coli [6]) [µg/mL] | MIC (Escherichia coli [7]) [µg/mL] | MIC (Streptococcus pneumoniae [8]) [µg/mL] | ED50 (Mus musculus [9]) [mg/kg] | ED50 (Streptococcus pneumoniae [10]) [mg/kg] | ED50 (Streptococcus pneumoniae [11]) [mg/kg] | MIC (Streptococcus pyogenes) [µg/mL] | MIC (Staphylococcus aureus [12]) [µg/mL]
1 | CCNCC1CCN(c2nc3c(cc2F)c(=O)c(C(=O)O)cn3C2CC2)C1 (stereo unspecified) | 15 | 0.8 (≈ 2.14 µM) | 1 | 0.1 (≈ 0.267 µM) | 0.75 | 0.2 (≈ 0.534 µM) | 0.05 (≈ 0.134 µM) | 0.1 (≈ 0.267 µM) | 0.8 (≈ 2.14 µM) | 62 | 0.1 (≈ 0.267 µM) | 0.05 (≈ 0.134 µM) | 0.1 (≈ 0.267 µM) | 7 | 16 | 6 | 0.1 (≈ 0.267 µM) | 0.1 (≈ 0.267 µM)
2 | CN(C)CC1CCN(c2cc3c(cc2F)c(=O)c(C(=O)O)cn3C2CC2)C1 (stereo unspecified) | 26 | 1.6 (≈ 4.28 µM) | 2 | 0.2 (≈ 0.536 µM) | 0.75 | 0.1 (≈ 0.268 µM) | 0.1 (≈ 0.268 µM) | 0.2 (≈ 0.536 µM) | 0.4 (≈ 1.07 µM) | 47 | 0.1 (≈ 0.268 µM) | 0.1 (≈ 0.268 µM) | 0.1 (≈ 0.268 µM) | 4 | 18 | 9 | 0.2 (≈ 0.536 µM) | 0.1 (≈ 0.268 µM)
3 | O=C(O)c1cn(C2CC2)c2c(F)c(N3CCNCC3)c(F)cc2c1=O | 3 | 0.2 (≈ 0.573 µM) | 0.3 | 0.1 (≈ 0.286 µM) | 0.5 | 0.05 (≈ 0.143 µM) | 0.1 (≈ 0.286 µM) | 0.4 (≈ 1.15 µM) | 0.1 (≈ 0.286 µM) | 7 | 0.1 (≈ 0.286 µM) | 0.025 (≈ 0.0716 µM) | 0.8 (≈ 2.29 µM) | 0.5 | 59 | 29 | 0.8 (≈ 2.29 µM) | 0.4 (≈ 1.15 µM)
4 | CN(C)CC1CCN(c2c(F)cc3c(=O)c(C(=O)O)cn(C4CC4)c3c2F)C1 (stereo unspecified) | 20 | 0.8 (≈ 2.04 µM) | 1 | 0.2 (≈ 0.511 µM) | 0.1 | 0.2 (≈ 0.511 µM) | 0.025 (≈ 0.0639 µM) | 0.025 (≈ 0.0639 µM) | 0.8 (≈ 2.04 µM) | 45 | 0.2 (≈ 0.511 µM) | 0.025 (≈ 0.0639 µM) | 0.05 (≈ 0.128 µM) | 2 | 5 | 5 | 0.05 (≈ 0.128 µM) | 0.025 (≈ 0.0639 µM)
5 | CN(C)CC1CCN(c2c(F)cc3c(=O)c(C(=O)O)cn(C4CC4)c3c2Cl)C1 (stereo unspecified) | 38 | 0.8 (≈ 1.96 µM) | 2 | 0.1 (≈ 0.245 µM) | 1 | 0.2 (≈ 0.49 µM) | 0.006 (≈ 0.0147 µM) | 0.05 (≈ 0.123 µM) | 0.4 (≈ 0.981 µM) | 61 | 0.1 (≈ 0.245 µM) | 0.025 (≈ 0.0613 µM) | 0.006 (≈ 0.0147 µM) | 4 | 2 | 2 | 0.025 (≈ 0.0613 µM) | 0.013 (≈ 0.0319 µM)
6 | NC1CCN(c2nc3c(cc2F)c(=O)c(C(=O)O)cn3C2CC2)C1 (stereo unspecified) | 3 | 0.05 (≈ 0.15 µM) | 0.6 | 0.025 (≈ 0.0752 µM) | 1 | 0.05 (≈ 0.15 µM) | 0.013 (≈ 0.0391 µM) | 0.2 (≈ 0.602 µM) | 0.1 (≈ 0.301 µM) | 7 | 0.013 (≈ 0.0391 µM) | 0.006 (≈ 0.0181 µM) | 0.2 (≈ 0.602 µM) | 2 | 58 | 33 | 0.2 (≈ 0.602 µM) | 0.2 (≈ 0.602 µM)
7 | CN(C)CC1CCN(c2nc3c(cc2F)c(=O)c(C(=O)O)cn3C2CC2)C1 (stereo unspecified) | 27 | 0.4 (≈ 1.07 µM) | 1 | 0.2 (≈ 0.534 µM) | 0.75 | 0.1 (≈ 0.267 µM) | 0.05 (≈ 0.134 µM) | 0.2 (≈ 0.534 µM) | 0.8 (≈ 2.14 µM) | 31 | 0.05 (≈ 0.134 µM) | 0.05 (≈ 0.134 µM) | 0.05 (≈ 0.134 µM) | 2 | 7 | 7 | 0.1 (≈ 0.267 µM) | 0.1 (≈ 0.267 µM)
8 | CC(C)NCC1CCN(c2nc3c(cc2F)c(=O)c(C(=O)O)cn3C2CC2)C1 (stereo unspecified) | 16 | 0.8 (≈ 2.06 µM) | 2 | 0.4 (≈ 1.03 µM) | 2.5 | 0.2 (≈ 0.515 µM) | 0.1 (≈ 0.257 µM) | 0.2 (≈ 0.515 µM) | 1.6 (≈ 4.12 µM) | 35 | 0.2 (≈ 0.515 µM) | 0.1 (≈ 0.257 µM) | 0.2 (≈ 0.515 µM) | 8 | – | – | 0.2 (≈ 0.515 µM) | 0.2 (≈ 0.515 µM)
9 | Cl.Cl.NC1CCN(c2cc3c(cc2F)c(=O)c(C(=O)O)cn3C2CC2)C1 (stereo unspecified) | – | 0.1 | 0.5 | 0.1 | 0.1 | 0.025 | 0.025 | 0.1 | 0.1 | 49.5 | 0.025 | 0.006 | 0.05 | 3 | 43 | 4 | 0.1 | 0.1
10 | CN(C)CC1CCN(c2c(F)cc3c(=O)c(C(=O)O)cn(C4CC4)c3c2N)C1.Cl (stereo unspecified) | 81 | 3.1 | 4 | 0.8 | 5 | 0.2 | 0.1 | 0.4 | 0.8 | 100 | 0.4 | 0.4 | 0.4 | 9 | – | – | 0.4 | 0.2
11 | O=C(O)c1cn(C2CC2)c2nc(N3CCNCC3)c(F)cc2c1=O | 6 | 0.2 (≈ 0.602 µM) | 0.4 | 0.1 (≈ 0.301 µM) | 1 | 0.1 (≈ 0.301 µM) | 0.4 (≈ 1.2 µM) | 1.6 (≈ 4.81 µM) | 0.2 (≈ 0.602 µM) | 14 | 0.05 (≈ 0.15 µM) | 0.05 (≈ 0.15 µM) | 1.6 (≈ 4.81 µM) | 0.7 | – | – | 1.6 (≈ 4.81 µM) | 1.6 (≈ 4.81 µM)
12 | O=C(O)c1cn(C2CC2)c2cc(N3CCNCC3)c(F)cc2c1=O [CIPROFLOXACIN] | 5 | 0.4 (≈ 1.21 µM) | 0.3 | 0.1 (≈ 0.302 µM) | – | – | 0.2 (≈ 0.604 µM) | 0.8 (≈ 2.41 µM) | 0.1 (≈ 0.302 µM) | 25 | – | 0.025 (≈ 0.0754 µM) | 1.6 (≈ 4.83 µM) | 1 | > 100 | 19 | 0.8 (≈ 2.41 µM) | 3.1 (≈ 9.36 µM)
